For two compounds, IC50 and viability results are on record in ChEMBL document CHEMBL4346670, “Discovery of Novel Janus Kinase (JAK) and Histone Deacetylase (HDAC) Dual Inhibitors for the Treatment of Hematological Malignancies” (J Med Chem, 2019).

Test [1] has as its system K562. Nature of the test: Antiproliferative activity against human K562 cells assessed as reduction in cell viability after 48 hrs by MTT assay. It is filed as functional, cell-based. The following applies: K562, 48 h.
The target of test [2] is Tyrosine-protein kinase JAK2 (Homo sapiens, UniProt O60674). The test is described as follows: Inhibition of recombinant human JAK2 using Ulight-CAGAGAIETDKEYYTVKD as substrate measured after 60 mins by LANCE assay. (In general: Time-resolved FRET reads energy transfer from a long-lived donor to a nearby acceptor.)
Sequence of Tyrosine-protein kinase JAK2 (O60674 whole entry): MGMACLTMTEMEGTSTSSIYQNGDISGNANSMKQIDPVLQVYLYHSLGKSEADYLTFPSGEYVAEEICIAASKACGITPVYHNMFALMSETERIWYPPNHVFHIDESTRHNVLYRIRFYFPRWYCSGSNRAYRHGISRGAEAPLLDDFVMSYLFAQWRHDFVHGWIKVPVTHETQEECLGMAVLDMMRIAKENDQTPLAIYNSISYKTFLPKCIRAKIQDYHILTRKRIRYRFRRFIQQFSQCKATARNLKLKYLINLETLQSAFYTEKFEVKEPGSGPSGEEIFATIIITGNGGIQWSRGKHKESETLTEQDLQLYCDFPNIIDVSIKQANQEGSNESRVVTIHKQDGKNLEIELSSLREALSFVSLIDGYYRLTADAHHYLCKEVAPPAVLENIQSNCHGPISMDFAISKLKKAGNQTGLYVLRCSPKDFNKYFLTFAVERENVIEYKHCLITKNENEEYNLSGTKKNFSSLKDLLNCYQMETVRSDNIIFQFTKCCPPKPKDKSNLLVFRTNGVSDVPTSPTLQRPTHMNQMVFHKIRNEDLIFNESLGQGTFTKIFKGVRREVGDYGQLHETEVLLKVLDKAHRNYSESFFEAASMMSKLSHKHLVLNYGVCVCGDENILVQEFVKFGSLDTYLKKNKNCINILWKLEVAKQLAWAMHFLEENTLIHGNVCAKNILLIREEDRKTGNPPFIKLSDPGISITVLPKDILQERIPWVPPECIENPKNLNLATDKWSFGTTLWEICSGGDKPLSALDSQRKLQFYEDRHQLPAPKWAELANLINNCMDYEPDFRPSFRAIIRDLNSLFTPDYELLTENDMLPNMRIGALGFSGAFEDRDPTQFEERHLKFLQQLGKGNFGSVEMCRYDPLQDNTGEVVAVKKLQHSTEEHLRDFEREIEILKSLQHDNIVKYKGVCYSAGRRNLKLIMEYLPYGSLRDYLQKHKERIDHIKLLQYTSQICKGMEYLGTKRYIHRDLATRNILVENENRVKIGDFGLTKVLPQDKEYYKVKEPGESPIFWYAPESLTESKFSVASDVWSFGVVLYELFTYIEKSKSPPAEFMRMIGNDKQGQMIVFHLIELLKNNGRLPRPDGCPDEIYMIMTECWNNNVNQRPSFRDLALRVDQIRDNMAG
The target in test [3] is Tyrosine-protein kinase JAK1 (Homo sapiens, UniProt P23458). The test is described as follows: Inhibition of recombinant human JAK1 using Ulight-CAGAGAIETDKEYYTVKD as substrate measured after 60 mins by LANCE assay. In short, it runs like this: (§1)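 Human recombinant JAK enzyme assays run by a contract lab. IC50 was taken from a non-linear curve fit, with all parameters allowed to float. Assays were run in replicate (n>2) and reported as mean ± SD.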
Sequence of Tyrosine-protein kinase JAK1 (P23458 whole entry): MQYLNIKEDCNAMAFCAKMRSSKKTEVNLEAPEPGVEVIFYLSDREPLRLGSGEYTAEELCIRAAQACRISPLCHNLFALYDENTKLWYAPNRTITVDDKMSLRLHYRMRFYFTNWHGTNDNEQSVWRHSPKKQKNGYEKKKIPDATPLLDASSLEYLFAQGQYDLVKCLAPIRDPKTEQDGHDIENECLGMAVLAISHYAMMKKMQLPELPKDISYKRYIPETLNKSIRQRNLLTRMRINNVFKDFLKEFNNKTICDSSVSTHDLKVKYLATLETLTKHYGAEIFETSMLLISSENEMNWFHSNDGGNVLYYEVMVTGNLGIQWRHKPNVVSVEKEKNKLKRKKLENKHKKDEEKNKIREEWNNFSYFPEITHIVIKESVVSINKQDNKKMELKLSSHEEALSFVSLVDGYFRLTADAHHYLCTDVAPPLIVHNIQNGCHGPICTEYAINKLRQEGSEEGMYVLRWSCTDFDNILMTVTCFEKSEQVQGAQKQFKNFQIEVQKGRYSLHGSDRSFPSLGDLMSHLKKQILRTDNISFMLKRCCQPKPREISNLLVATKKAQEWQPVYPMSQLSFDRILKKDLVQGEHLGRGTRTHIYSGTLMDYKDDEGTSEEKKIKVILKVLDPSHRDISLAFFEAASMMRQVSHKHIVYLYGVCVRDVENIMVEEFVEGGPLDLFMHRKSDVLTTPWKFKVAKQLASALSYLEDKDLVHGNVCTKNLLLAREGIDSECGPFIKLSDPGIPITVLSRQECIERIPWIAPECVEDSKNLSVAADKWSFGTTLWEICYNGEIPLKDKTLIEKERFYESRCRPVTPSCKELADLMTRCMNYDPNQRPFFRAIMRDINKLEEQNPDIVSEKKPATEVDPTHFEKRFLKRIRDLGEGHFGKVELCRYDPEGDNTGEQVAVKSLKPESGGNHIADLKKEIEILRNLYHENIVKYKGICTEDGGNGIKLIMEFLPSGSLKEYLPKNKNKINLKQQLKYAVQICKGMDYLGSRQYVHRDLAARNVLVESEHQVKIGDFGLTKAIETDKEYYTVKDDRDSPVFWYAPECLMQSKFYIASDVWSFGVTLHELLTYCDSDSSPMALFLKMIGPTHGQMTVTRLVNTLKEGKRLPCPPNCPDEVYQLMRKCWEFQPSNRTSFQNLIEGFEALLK

Test [4] deals with Non-receptor tyrosine-protein kinase TYK2 (Homo sapiens, UniProt P29597). The test is described as follows: Inhibition of recombinant human TYK2 using Ulight-CAGAGAIETDKEYYTVKD as substrate measured after 60 mins by LANCE assay. A digest of the protocol:
as §1

In test [5] the target is T1, Protein deacetylase HDAC6 (Homo sapiens, UniProt Q9UBN7).
T1 sequence (Q9UBN7 whole entry): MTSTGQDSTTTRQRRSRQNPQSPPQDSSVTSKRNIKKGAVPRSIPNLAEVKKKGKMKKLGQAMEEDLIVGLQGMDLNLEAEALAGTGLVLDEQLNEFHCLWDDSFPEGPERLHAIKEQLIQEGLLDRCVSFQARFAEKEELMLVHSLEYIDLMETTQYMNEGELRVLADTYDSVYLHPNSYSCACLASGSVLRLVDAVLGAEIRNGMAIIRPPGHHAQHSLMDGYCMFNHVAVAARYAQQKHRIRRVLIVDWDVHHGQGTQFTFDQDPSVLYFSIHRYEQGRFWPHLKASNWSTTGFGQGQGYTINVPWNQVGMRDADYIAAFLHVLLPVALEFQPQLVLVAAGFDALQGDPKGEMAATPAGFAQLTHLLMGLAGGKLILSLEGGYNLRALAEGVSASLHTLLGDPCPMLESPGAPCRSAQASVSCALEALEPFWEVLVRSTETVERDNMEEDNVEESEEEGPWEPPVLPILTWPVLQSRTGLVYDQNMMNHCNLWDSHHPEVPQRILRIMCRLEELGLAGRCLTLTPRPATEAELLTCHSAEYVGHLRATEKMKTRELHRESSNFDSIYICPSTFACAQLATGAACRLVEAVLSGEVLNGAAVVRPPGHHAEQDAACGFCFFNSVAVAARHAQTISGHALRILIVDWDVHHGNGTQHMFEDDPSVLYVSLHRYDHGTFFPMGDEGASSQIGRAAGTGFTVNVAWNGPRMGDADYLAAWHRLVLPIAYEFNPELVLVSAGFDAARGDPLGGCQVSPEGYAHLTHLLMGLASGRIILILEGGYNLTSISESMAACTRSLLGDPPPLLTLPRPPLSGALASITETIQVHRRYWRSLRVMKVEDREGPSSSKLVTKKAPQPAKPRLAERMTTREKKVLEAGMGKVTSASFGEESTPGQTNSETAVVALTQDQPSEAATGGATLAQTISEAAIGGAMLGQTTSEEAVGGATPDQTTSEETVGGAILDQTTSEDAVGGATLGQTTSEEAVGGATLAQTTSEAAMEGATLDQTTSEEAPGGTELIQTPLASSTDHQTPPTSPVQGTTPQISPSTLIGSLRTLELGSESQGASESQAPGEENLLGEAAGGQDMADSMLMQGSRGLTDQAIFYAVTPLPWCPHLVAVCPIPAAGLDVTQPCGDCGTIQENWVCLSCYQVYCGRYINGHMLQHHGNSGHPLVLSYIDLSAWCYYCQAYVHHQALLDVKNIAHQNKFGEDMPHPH
The test is described as follows: Inhibition of HDAC6 (unknown origin) using Boc-Lys(acetyl)-AMC as substrate preincubated for 5 mins followed by substrate addition and measured after 30 mins by fluorescence assay.

In test [6] the test system is MOLT-4. Nature of the test: Antiproliferative activity against human MOLT4 cells assessed as reduction in cell viability after 48 hrs by MTT assay. To be noted: MOLT-4, 48 h. It is filed as functional, cell-based. In short, it runs like this: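 Cells kept in RPMI1640 with 10% FBS at 37 °C, 5% CO2. Seeded and grown for 12 h, then exposed to a range of compound concentrations for 48 h. 0.5% MTT added for 4 h, formazan dissolved in DMSO, absorbance read at 570 nm.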
(In general: Tetrazolium assays rely on reduction of a dye to a coloured formazan, in cell work by metabolically active cells.)

The subject of test [7] is HEL. The test is described as follows: Induction of apoptosis in HEL cells assessed as viable cells at 1 uM after 24 hrs by Annexin-V/propidium iodide staining-based flow cytometric analysis (reference value: 87.5%). It is filed as functional, Homo sapiens. To be noted: Homo sapiens, HEL, 24 h; read-out: Activity. (A flow cytometer gives signals particle by particle.)

Sequence of Non-receptor tyrosine-protein kinase TYK2 (P29597 whole entry): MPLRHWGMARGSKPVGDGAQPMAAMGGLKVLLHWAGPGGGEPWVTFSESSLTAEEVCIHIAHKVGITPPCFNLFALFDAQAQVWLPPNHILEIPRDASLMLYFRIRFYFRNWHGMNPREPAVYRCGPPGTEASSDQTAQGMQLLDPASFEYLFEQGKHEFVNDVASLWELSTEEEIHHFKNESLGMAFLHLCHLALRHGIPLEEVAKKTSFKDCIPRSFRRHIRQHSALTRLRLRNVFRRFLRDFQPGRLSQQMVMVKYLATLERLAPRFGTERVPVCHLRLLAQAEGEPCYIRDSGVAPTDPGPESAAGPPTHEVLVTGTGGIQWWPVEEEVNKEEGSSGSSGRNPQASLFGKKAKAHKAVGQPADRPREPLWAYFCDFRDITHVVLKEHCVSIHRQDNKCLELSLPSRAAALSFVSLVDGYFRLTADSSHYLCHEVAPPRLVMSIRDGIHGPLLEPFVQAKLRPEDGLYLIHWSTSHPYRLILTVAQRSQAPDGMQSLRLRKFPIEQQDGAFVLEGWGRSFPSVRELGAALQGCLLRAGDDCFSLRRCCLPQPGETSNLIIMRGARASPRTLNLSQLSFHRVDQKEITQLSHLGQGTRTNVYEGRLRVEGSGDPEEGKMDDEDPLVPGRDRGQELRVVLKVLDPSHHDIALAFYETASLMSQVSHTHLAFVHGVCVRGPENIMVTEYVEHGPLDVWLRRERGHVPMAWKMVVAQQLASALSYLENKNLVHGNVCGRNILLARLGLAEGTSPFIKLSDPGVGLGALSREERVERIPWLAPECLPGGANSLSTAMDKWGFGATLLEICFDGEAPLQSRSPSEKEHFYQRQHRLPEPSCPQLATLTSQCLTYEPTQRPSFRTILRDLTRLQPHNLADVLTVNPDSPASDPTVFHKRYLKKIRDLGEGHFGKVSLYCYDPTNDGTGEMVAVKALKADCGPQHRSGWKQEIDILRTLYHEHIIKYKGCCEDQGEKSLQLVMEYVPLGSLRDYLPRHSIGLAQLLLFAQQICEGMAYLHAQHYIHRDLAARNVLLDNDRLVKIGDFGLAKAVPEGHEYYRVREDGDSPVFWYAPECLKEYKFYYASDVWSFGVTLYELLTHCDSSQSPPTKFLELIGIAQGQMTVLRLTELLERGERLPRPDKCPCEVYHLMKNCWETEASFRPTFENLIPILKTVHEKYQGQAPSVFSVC

Usually IC50 stands for the concentration at which inhibition is half-maximal. As for `O=C(CCCCCn1cc(Nc2ncc(Cl)c(Nc3ccc(Cl)cc3)n2)cn1)NO`, the IC50 in test [1] was determined as 490 nM; in test [2], 4 nM; in test [3], 4.8 nM; in test [4], 49 nM; in test [5], 14 nM; in test [6], 80 nM. Besides, the viability at 1 µM in test [7] worked out at 4.31%.

Take `O=C(CCCCCCn1cc(Nc2ncc(Cl)c(Nc3cccc(Cl)c3)n2)cn1)NO`: the IC50 in test [1] came to 380 nM; in test [2] it was 10 nM; in test [3], 15 nM; in test [4], 67 nM; in test [5], 41 nM; in test [6], 130 nM. The viability at 1 µM in test [7] is 5.97%.
